{
  "source": "ChEMBL document CHEMBL1129987",
  "about": "“Structure-based design of nonpeptidic HIV protease inhibitors: the sulfonamide-substituted cyclooctylpyramones” (J Med Chem, 1997)",
  "key": {"[1]": {"test_system": "Human immunodeficiency virus 1", "experiment": "Antiviral activity in HIV-1 infected H9 cells", "format": "functional", "conditions": "Human immunodeficiency virus 1, H9; read-out: ED50 (the source's name)", "procedure,_shortened": "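H9 cells infected with HIV-1 IIIB at MOI about 0.005, spun down (200g, 10 min), resuspended at 8 × 10^5 cells/mL in RPMI Complete and mixed with compound; final DMSO 0.1%, triplicate per concentration. After 5 days at 37 °C in 5% CO2, supernatant p24 antigen was measured by ELISA. ED50 is the drug amount that reduces p24 by 50% versus DMSO drug-free controls.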"}, "[2]": {"experiment": "Median cell culture toxic dose was evaluated against H9 cell line", "format": "ADME, cell-based", "conditions": "human, H9 cells; read-out: CCTD50"}, "[3]": {"target": "Human immunodeficiency virus type 1 protease (Human immunodeficiency virus 1, UniProt Q72874)", "experiment": "Binding affinity against HIV-1 protease"}},
  "data": [
    {"smiles": "CN(C)c1ccc(S(=O)(=O)Nc2cccc(C(c3c(O)c4c(oc3=O)CCCCCC4)C3CC3)c2)cc1", "note": "(stereo not drawn)", "values": [
      {"measurement": "EC50", "setting": "[1]", "value": 8.7, "unit": "µM"},
      {"measurement": "CC50", "setting": "[2]", "value": "> 30", "unit": "µM"},
      {"measurement": "Ki", "setting": "[3]", "value": 2.8, "unit": "nM"}
    ]},
    {"smiles": "CCS(=O)(=O)Nc1cccc(C(c2c(O)c3c(oc2=O)CCCCC3)C2CC2)c1", "note": "(stereo not drawn)", "values": [
      {"measurement": "Ki", "setting": "[3]", "value": 63, "unit": "nM"}
    ]},
    {"smiles": "CCCCCCCCS(=O)(=O)Nc1cccc(C(c2c(O)c3c(oc2=O)CCCCCC3)C2CC2)c1", "note": "(stereo not drawn)", "values": [
      {"measurement": "Ki", "setting": "[3]", "value": 6, "unit": "nM"}
    ]},
    {"smiles": "CCCc1ccc(S(=O)(=O)Nc2cccc(C(c3c(O)c4c(oc3=O)CCCCCC4)C3CC3)c2)cc1", "note": "(stereo not drawn)", "values": [
      {"measurement": "CC50", "setting": "[2]", "value": "> 30", "unit": "µM"},
      {"measurement": "Ki", "setting": "[3]", "value": 11, "unit": "nM"}
    ]},
    {"smiles": "CC(C)CC(c1cccc(NS(=O)(=O)c2cn(C)cn2)c1)c1c(O)c2c(oc1=O)CCCCCC2", "note": "(stereo not drawn)", "values": [
      {"measurement": "EC50", "setting": "[1]", "value": 1.3, "unit": "µM"},
      {"measurement": "CC50", "setting": "[2]", "value": "> 30", "unit": "µM"},
      {"measurement": "Ki", "setting": "[3]", "value": 0.086, "unit": "nM"}
    ]},
    {"smiles": "N#Cc1ccc(S(=O)(=O)Nc2cccc(C(c3c(O)oc4c(c3=O)CCCCCC4)C3CC3)c2)nc1", "note": "(stereo not drawn)", "values": [
      {"measurement": "EC50", "setting": "[1]", "value": 0.9, "unit": "µM"},
      {"measurement": "CC50", "setting": "[2]", "value": "> 30", "unit": "µM"},
      {"measurement": "Ki", "setting": "[3]", "value": 1, "unit": "nM"}
    ]},
    {"smiles": "O=c1c2c(oc(O)c1C(c1cccc(NS(=O)(=O)c3ccccc3F)c1)C1CC1)CCCCCC2", "note": "(stereo not drawn)", "values": [
      {"measurement": "EC50", "setting": "[1]", "value": 5.9, "unit": "µM"},
      {"measurement": "CC50", "setting": "[2]", "value": "> 30", "unit": "µM"},
      {"measurement": "Ki", "setting": "[3]", "value": 11, "unit": "nM"}
    ]},
    {"smiles": "CC(C)(C)OC(=O)NCCC(=O)Nc1cccc(C(c2c(O)c3c(oc2=O)CCCCCC3)C2CC2)c1", "note": "(stereo not drawn)", "values": [
      {"measurement": "EC50", "setting": "[1]", "value": 33, "unit": "µM"}
    ]},
    {"smiles": "O=c1c2c(oc(O)c1C(c1cccc(S(=O)(=O)Nc3ccccc3)c1)C1CC1)CCCCCC2", "note": "(stereo not drawn)", "values": [
      {"measurement": "Ki", "setting": "[3]", "value": 36, "unit": "nM"}
    ]},
    {"smiles": "CC(C)C(c1cccc(NS(=O)(=O)c2ccc(C#N)cc2)c1)c1c(O)c2c(oc1=O)CCCCCC2", "note": "(stereo not drawn)", "values": [
      {"measurement": "EC50", "setting": "[1]", "value": "> 10", "unit": "µM"},
      {"measurement": "CC50", "setting": "[2]", "value": "> 30", "unit": "µM"},
      {"measurement": "Ki", "setting": "[3]", "value": 5.9, "unit": "nM"}
    ]},
    {"smiles": "O=c1c2c(oc(O)c1C(c1cccc(NS(=O)(=O)Cc3ccccc3)c1)C1CC1)CCCCCC2", "note": "(stereo not drawn)", "values": [
      {"measurement": "Ki", "setting": "[3]", "value": 13, "unit": "nM"}
    ]},
    {"smiles": "O=c1c2c(oc(O)c1C(c1cccc(NS(=O)(=O)c3cccc(Cl)c3)c1)C1CC1)CCCCCC2", "note": "(stereo not drawn)", "values": [
      {"measurement": "EC50", "setting": "[1]", "value": 3.2, "unit": "µM"},
      {"measurement": "CC50", "setting": "[2]", "value": "> 30", "unit": "µM"},
      {"measurement": "Ki", "setting": "[3]", "value": 2.7, "unit": "nM"}
    ]},
    {"smiles": "CCC(c1cccc(NS(=O)(=O)c2ccc(C#N)cc2)c1)c1c(O)c2c(oc1=O)CCCCCC2", "note": "(stereo not drawn)", "values": [
      {"measurement": "EC50", "setting": "[1]", "value": 3.3, "unit": "µM"},
      {"measurement": "CC50", "setting": "[2]", "value": "> 30", "unit": "µM"},
      {"measurement": "Ki", "setting": "[3]", "value": 3.1, "unit": "nM"}
    ]},
    {"smiles": "CCCC(c1cccc(NS(=O)(=O)c2ccc(C#N)cc2)c1)c1c(O)c2c(oc1=O)CCCCCC2", "note": "(stereo not drawn)", "values": [
      {"measurement": "EC50", "setting": "[1]", "value": 3.9, "unit": "µM"},
      {"measurement": "CC50", "setting": "[2]", "value": "> 30", "unit": "µM"},
      {"measurement": "Ki", "setting": "[3]", "value": 1.4, "unit": "nM"}
    ]},
    {"smiles": "O=c1c2c(oc(O)c1C(c1cccc(NS(=O)(=O)c3ccc(C(F)(F)F)cc3)c1)C1CC1)CCCCCC2", "note": "(stereo not drawn)", "values": [
      {"measurement": "EC50", "setting": "[1]", "value": 6.4, "unit": "µM"},
      {"measurement": "CC50", "setting": "[2]", "value": "> 30", "unit": "µM"},
      {"measurement": "Ki", "setting": "[3]", "value": 6.2, "unit": "nM"}
    ]},
    {"smiles": "CS(=O)(=O)Nc1cccc(C(c2c(O)c3c(oc2=O)CCCCC3)C2CC2)c1", "note": "(stereo not drawn)", "values": [
      {"measurement": "Ki", "setting": "[3]", "value": 120, "unit": "nM"}
    ]},
    {"smiles": "O=c1c2c(oc(O)c1C(c1cccc(NS(=O)(=O)CCc3ccccc3)c1)C1CC1)CCCCCC2", "note": "(stereo not drawn)", "values": [
      {"measurement": "Ki", "setting": "[3]", "value": 3.9, "unit": "nM"}
    ]},
    {"smiles": "C=CS(=O)(=O)Nc1cccc(C(c2c(O)oc3c(c2=O)CCCCC3)C2CC2)c1", "note": "(stereo not drawn)", "values": [
      {"measurement": "Ki", "setting": "[3]", "value": "> 200", "unit": "nM"}
    ]},
    {"smiles": "O=c1c2c(oc(O)c1C(c1ccccc1)C1CC1)CCCCCC2", "note": "(stereo not drawn)", "values": [
      {"measurement": "Ki", "setting": "[3]", "value": 15, "unit": "nM"}
    ]},
    {"smiles": "O=c1c2c(oc(O)c1C(c1cccc(NS(=O)(=O)c3ccccc3C(F)(F)F)c1)C1CC1)CCCCCC2", "note": "(stereo not drawn)", "values": [
      {"measurement": "CC50", "setting": "[2]", "value": "> 30", "unit": "µM"},
      {"measurement": "Ki", "setting": "[3]", "value": 21, "unit": "nM"}
    ]},
    {"smiles": "CC(C)c1ccc(S(=O)(=O)Nc2cccc(C(c3c(O)c4c(oc3=O)CCCCCC4)C3CC3)c2)cc1", "note": "(stereo not drawn)", "values": [
      {"measurement": "CC50", "setting": "[2]", "value": "> 30", "unit": "µM"},
      {"measurement": "Ki", "setting": "[3]", "value": 13, "unit": "nM"}
    ]},
    {"smiles": "O=c1c2c(oc(O)c1C(c1cccc(NS(=O)(=O)c3cc(Cl)ccc3Cl)c1)C1CC1)CCCCCC2", "note": "(stereo not drawn)", "values": [
      {"measurement": "CC50", "setting": "[2]", "value": "> 30", "unit": "µM"},
      {"measurement": "Ki", "setting": "[3]", "value": 74, "unit": "nM"}
    ]},
    {"smiles": "CCS(=O)(=O)Nc1cccc(C(c2c(O)c3c(oc2=O)CCCCCC3)C2CC2)c1", "note": "(stereo not drawn)", "values": [
      {"measurement": "Ki", "setting": "[3]", "value": 10, "unit": "nM"}
    ]},
    {"smiles": "O=c1c2c(oc(O)c1C(c1cccc(NS(=O)(=O)c3ccc(Cl)cc3Cl)c1)C1CC1)CCCCCC2", "note": "(stereo not drawn)", "values": [
      {"measurement": "CC50", "setting": "[2]", "value": "> 30", "unit": "µM"},
      {"measurement": "Ki", "setting": "[3]", "value": 6.2, "unit": "nM"}
    ]},
    {"smiles": "O=c1c2c(oc(O)c1C(c1cccc(NS(=O)(=O)c3ccccc3Cl)c1)C1CC1)CCCCCC2", "note": "(stereo not drawn)", "values": [
      {"measurement": "CC50", "setting": "[2]", "value": "> 30", "unit": "µM"},
      {"measurement": "Ki", "setting": "[3]", "value": 9.3, "unit": "nM"}
    ]},
    {"smiles": "Cc1cccc(C)c1S(=O)(=O)Nc1cccc(C(c2c(O)c3c(oc2=O)CCCCCC3)C2CC2)c1", "note": "(stereo not drawn)", "values": [
      {"measurement": "CC50", "setting": "[2]", "value": "> 30", "unit": "µM"},
      {"measurement": "Ki", "setting": "[3]", "value": "> 200", "unit": "nM"}
    ]},
    {"smiles": "O=c1c2c(oc(O)c1C(c1cccc(NS(=O)(=O)/C=C/c3ccccc3)c1)C1CC1)CCCCCC2", "note": "(stereo not drawn)", "values": [
      {"measurement": "Ki", "setting": "[3]", "value": 3, "unit": "nM"}
    ]},
    {"smiles": "O=c1c2c(oc(O)c1[C@H](c1cccc(NS(=O)(=O)c3ccccc3)c1)C1CC1)CCCCCC2", "values": [
      {"measurement": "EC50", "setting": "[1]", "value": 2.6, "unit": "µM"},
      {"measurement": "CC50", "setting": "[2]", "value": "> 30", "unit": "µM"}
    ]},
    {"smiles": "CCCCOc1ccc(S(=O)(=O)Nc2cccc(C(c3c(O)c4c(oc3=O)CCCCCC4)C3CC3)c2)cc1", "note": "(stereo not drawn)", "values": [
      {"measurement": "CC50", "setting": "[2]", "value": "> 30", "unit": "µM"},
      {"measurement": "Ki", "setting": "[3]", "value": 18, "unit": "nM"}
    ]},
    {"smiles": "CCC(c1ccccc1)c1c(O)c2ccccc2oc1=O", "note": "(stereo not drawn) [PHENPROCOUMON]", "values": [
      {"measurement": "Ki", "setting": "[3]", "value": 0.8, "unit": "nM"}
    ]},
    {"smiles": "O=c1c2c(oc(O)c1[C@@H](c1cccc(NS(=O)(=O)c3ccccc3)c1)C1CC1)CCCCCC2", "values": [
      {"measurement": "EC50", "setting": "[1]", "value": "> 10", "unit": "µM"},
      {"measurement": "CC50", "setting": "[2]", "value": "> 30", "unit": "µM"}
    ]},
    {"smiles": "CS(=O)(=O)Nc1cccc(C(c2c(O)c3c(oc2=O)CCCCCC3)C2CC2)c1", "note": "(stereo not drawn)", "values": [
      {"measurement": "Ki", "setting": "[3]", "value": 11, "unit": "nM"}
    ]},
    {"smiles": "CCCS(=O)(=O)Nc1cccc(C(c2c(O)c3c(oc2=O)CCCCCC3)C2CC2)c1", "note": "(stereo not drawn)", "values": [
      {"measurement": "Ki", "setting": "[3]", "value": 4, "unit": "nM"}
    ]},
    {"smiles": "Cn1cnc(S(=O)(=O)Nc2cccc([C@H](c3c(O)c4c(oc3=O)CCCCCC4)C3CC3)c2)c1", "values": [
      {"measurement": "CC50", "setting": "[2]", "value": "> 30", "unit": "µM"},
      {"measurement": "Ki", "setting": "[3]", "value": 0.08, "unit": "nM"}
    ]}
  ]
}
